# Test results: ChEMBL document CHEMBL5058577, “EUbOPEN Chemogenomics Library 2 (Multiplex)” (2022)
# System: U2OS
# Experiment: Multiplex assay against U2OS
# Assay type: toxicity, cell-based
# Details: human
# Summary of the method: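 Tubulin, mitochondrial-mass and membrane-permeability phenotypes are per cents of healthy-nucleus cells. Cells were gated by CellPathfinder machine learning into Hoechst high-intensity objects or normal cells, normal cells into healthy, pyknosed or fragmented nuclei, and pyknosed cells into mitotic or apoptotic. Before that, live cells stained at seeding with Hoechst33342, BioTracker Green Microtubule Cytoskeleton Dye, MitoTracker Red and Annexin V Alexa Fluor 680 were imaged on a CQ1 microscope at 37°C and 5% CO2 after compound addition.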
# [1] = 12 h, 1 µM, compound concentration 1 uM, replicate 1
# [2] = 12 h, 1 µM, compound concentration 1 uM, replicate 2
# [3] = 12 h, 10 µM, compound concentration 10 uM, replicate 1
# [4] = 12 h, 10 µM, compound concentration 10 uM, replicate 2
# [5] = 24 h, 1 µM, compound concentration 1 uM, replicate 1
# [6] = 24 h, 1 µM, compound concentration 1 uM, replicate 2
# [7] = 24 h, 10 µM, compound concentration 10 uM, replicate 1
# [8] = 24 h, 10 µM, compound concentration 10 uM, replicate 2
# [9] = 48 h, 1 µM, compound concentration 1 uM, replicate 1
# [10] = 48 h, 1 µM, compound concentration 1 uM, replicate 2
# [11] = 48 h, 10 µM, compound concentration 10 uM, replicate 1
# [12] = 48 h, 10 µM, compound concentration 10 uM, replicate 2
structure (smiles),measurement,setting,value
CCOc1c2c(c(OCC)c3ncccc13)CN(c1ccc(CS(=O)(=O)NC(=O)Cc3ccccc3OC)cc1C)C2=O,Population Apoptotic (%),[1],64%
same,Population Fragmented Nuclei (%),[1],22%
same,Population Healthy Nuclei (%),[1],70%
same,Population Hoechst High Intensity Objects (%),[1],2%
same,Population Membrane Permeable-Phenotype (%),[1],7%
same,Population Mitochondria Different-Phenotype (%),[1],3%
same,Population Mitotic Cells (%),[1],35%
same,Population Normal (%),[1],97%
same,Population Pyknosed Nuclei (%),[1],7%
same,Population Tubulin-Different-Phenotype (%),[1],2%
same,Total Cell Count,[1],189
same,Population Apoptotic (%),[2],100%
same,Population Fragmented Nuclei (%),[2],13%
same,Population Healthy Nuclei (%),[2],82%
same,Population Hoechst High Intensity Objects (%),[2],1%
same,Population Membrane Permeable-Phenotype (%),[2],9%
same,Population Mitotic Cells (%),[2],0%
same,Population Normal (%),[2],98%
same,Population Pyknosed Nuclei (%),[2],4%
same,Population Tubulin-Different-Phenotype (%),[2],6%
same,Total Cell Count,[2],93
same,Population Apoptotic (%),[3],81%
same,Population Fragmented Nuclei (%),[3],30%
same,Population Healthy Nuclei (%),[3],63%
same,Population Hoechst High Intensity Objects (%),[3],2%
same,Population Membrane Permeable-Phenotype (%),[3],5%
same,Population Mitochondria Different-Phenotype (%),[3],3%
same,Population Mitotic Cells (%),[3],18%
same,Population Normal (%),[3],97%
same,Population Pyknosed Nuclei (%),[3],6%
same,Population Tubulin-Different-Phenotype (%),[3],2%
same,Total Cell Count,[3],248
same,Population Apoptotic (%),[4],80%
same,Population Fragmented Nuclei (%),[4],21%
same,Population Healthy Nuclei (%),[4],75%
same,Population Membrane Permeable-Phenotype (%),[4],8%
same,Population Mitochondria Different-Phenotype (%),[4],6%
same,Population Mitotic Cells (%),[4],20%
same,Population Pyknosed Nuclei (%),[4],3%
same,Population Tubulin-Different-Phenotype (%),[4],3%
same,Total Cell Count,[4],136
same,Population Apoptotic (%),[5],80%
same,Population Fragmented Nuclei (%),[5],21%
same,Population Healthy Nuclei (%),[5],71%
same,Population Hoechst High Intensity Objects (%),[5],3%
same,Population Membrane Permeable-Phenotype (%),[5],4%
same,Population Mitochondria Different-Phenotype (%),[5],0%
same,Population Mitotic Cells (%),[5],20%
same,Population Normal (%),[5],96%
same,Population Pyknosed Nuclei (%),[5],6%
same,Population Tubulin-Different-Phenotype (%),[5],1%
same,Total Cell Count,[5],235
same,Population Apoptotic (%),[6],100%
same,Population Fragmented Nuclei (%),[6],19%
same,Population Healthy Nuclei (%),[6],76%
same,Population Hoechst High Intensity Objects (%),[6],1%
same,Population Membrane Permeable-Phenotype (%),[6],7%
same,Population Mitochondria Different-Phenotype (%),[6],4%
same,Population Mitotic Cells (%),[6],0%
same,Population Normal (%),[6],98%
same,Population Pyknosed Nuclei (%),[6],4%
same,Population Tubulin-Different-Phenotype (%),[6],4%
same,Total Cell Count,[6],125
same,Population Apoptotic (%),[7],76%
same,Population Fragmented Nuclei (%),[7],27%
same,Population Healthy Nuclei (%),[7],61%
same,Population Hoechst High Intensity Objects (%),[7],3%
same,Population Membrane Permeable-Phenotype (%),[7],6%
same,Population Mitochondria Different-Phenotype (%),[7],2%
same,Population Mitotic Cells (%),[7],23%
same,Population Normal (%),[7],96%
same,Population Pyknosed Nuclei (%),[7],10%
same,Population Tubulin-Different-Phenotype (%),[7],1%
same,Total Cell Count,[7],285
same,Population Apoptotic (%),[8],100%
same,Population Fragmented Nuclei (%),[8],17%
same,Population Healthy Nuclei (%),[8],76%
same,Population Hoechst High Intensity Objects (%),[8],0%
same,Population Mitotic Cells (%),[8],0%
same,Population Normal (%),[8],99%
same,Population Pyknosed Nuclei (%),[8],5%
same,Population Tubulin-Different-Phenotype (%),[8],5%
same,Total Cell Count,[8],152
same,Population Apoptotic (%),[9],85%
same,Population Fragmented Nuclei (%),[9],19%
same,Population Healthy Nuclei (%),[9],74%
same,Population Hoechst High Intensity Objects (%),[9],2%
same,Population Membrane Permeable-Phenotype (%),[9],3%
same,Population Mitochondria Different-Phenotype (%),[9],1%
same,Population Mitotic Cells (%),[9],15%
same,Population Normal (%),[9],97%
same,Population Pyknosed Nuclei (%),[9],5%
same,Population Tubulin-Different-Phenotype (%),[9],2%
same,Total Cell Count,[9],344
same,Population Apoptotic (%),[10],100%
same,Population Fragmented Nuclei (%),[10],17%
same,Population Healthy Nuclei (%),[10],79%
same,Population Hoechst High Intensity Objects (%),[10],4%
same,Population Membrane Permeable-Phenotype (%),[10],7%
same,Population Mitochondria Different-Phenotype (%),[10],3%
same,Population Mitotic Cells (%),[10],0%
same,Population Normal (%),[10],95%
same,Population Pyknosed Nuclei (%),[10],2%
same,Population Tubulin-Different-Phenotype (%),[10],5%
same,Total Cell Count,[10],167
same,Population Apoptotic (%),[11],91%
same,Population Fragmented Nuclei (%),[11],19%
same,Population Healthy Nuclei (%),[11],71%
same,Population Hoechst High Intensity Objects (%),[11],2%
same,Population Membrane Permeable-Phenotype (%),[11],5%
same,Population Mitochondria Different-Phenotype (%),[11],1%
same,Population Mitotic Cells (%),[11],8%
same,Population Normal (%),[11],97%
same,Population Pyknosed Nuclei (%),[11],9%
same,Population Tubulin-Different-Phenotype (%),[11],2%
same,Total Cell Count,[11],385
same,Population Apoptotic (%),[12],100%
same,Population Fragmented Nuclei (%),[12],18%
same,Population Healthy Nuclei (%),[12],74%
same,Population Membrane Permeable-Phenotype (%),[12],8%
same,Population Mitochondria Different-Phenotype (%),[12],4%
same,Population Mitotic Cells (%),[12],0%
same,Population Pyknosed Nuclei (%),[12],6%
same,Population Tubulin-Different-Phenotype (%),[12],3%
same,Total Cell Count,[12],236
